Only some compounds are listed: those with a hit (about 2.4% of all), similar ones and a draw of the others.
S100A4 inh HTS: inhibitors of S100A4-myosin IIA peptide binding, primary screen, biochemical, fluorescence polarization, TAMRA-MyoIIA peptide; actives 0.14% (n = 360,000); inhibition, % at 10.7 µM; AID 652163, 2013;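 active = mean inhibition of at least 70% across replicates, with every replicate also reaching that level; inconclusive = mean inhibition reaches 70% but some replicates fall short; inactive = mean inhibition below 70%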
Target sequence (P26447 whole entry, looked up): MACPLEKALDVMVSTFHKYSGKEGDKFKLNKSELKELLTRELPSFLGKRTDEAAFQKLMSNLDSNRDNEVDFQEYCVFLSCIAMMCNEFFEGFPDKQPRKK
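Material: S100A4 monomer protein / Buffer or medium: 50 mM HEPES pH 7.2, 10 mM CaCl2, 100 mM KCl / Times: 5 min incubation before reading / Benchmarks: neutral control DMSO, positive control TFP / Reagent: labelled myosin peptide probe, 5 nM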
rRNA inh HTS: reduced GFP signal of wild-type E. coli, primary screen, bacterial rRNA inhibitor project, GFP/RFP fluorescence, OD600, single point | GFP signal change (wild-type ribosome), % (test concentration not listed) | actives 1.6% (n = 350,000) | E. coli WT GFP vs humanized-ribosome RFP mutants, 24 h; hits give low values; DMSO median 0, no signal -100;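 active = significant combined selectivity score with lowered wild-type GFP, culture density cut under 30%, mutant RFP and density less affected; inactive = any of these conditions unmet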
Casp6 inh: human caspase-6 inhibitors, primary screen, biochemical, VEID-R110 fluorescence, single point, set 2. P55212. purified caspase-6, Z-VEID-R110 cleavage fluorescence. inhibition, % at 12.5 µM. actives 0.53% (n = 350,000);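 active = mean inhibition across replicates at least about 35%, with every replicate also reaching that limit, limit read from the data; inconclusive = only one of the two criteria met; inactive = neither criterion met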;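 also: 0% = median of neutral control wells and 100% = no fluorescence left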
Target sequence (P55212 24-179 limits assumed): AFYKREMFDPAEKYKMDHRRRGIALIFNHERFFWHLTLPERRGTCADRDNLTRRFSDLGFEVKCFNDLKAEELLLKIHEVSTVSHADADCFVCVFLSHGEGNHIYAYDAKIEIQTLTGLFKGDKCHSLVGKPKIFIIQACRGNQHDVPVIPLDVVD
Target sequence (P55212 194-293 limits assumed): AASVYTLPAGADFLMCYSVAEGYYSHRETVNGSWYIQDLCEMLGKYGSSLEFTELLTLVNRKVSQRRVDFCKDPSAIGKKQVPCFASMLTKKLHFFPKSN
ERAP1 inh: human ERAP1 aminopeptidase inhibitors, primary screen, biochemical, single point, plate reader; Endoplasmic reticulum aminopeptidase 1 (Homo sapiens), Q9NZ08; recombinant ERAP1, Leu-AMC fluorescence, 60 min; inhibition, % at 10.7 µM; actives 0.15% (n = 340,000);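 active = mean replicate inhibition of at least 30%, or all replicates individually reaching that 30% level; inactive = mean below 30% and not every replicate reaching it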;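 also: 0% = neutral control wells and 100% = L-leucinethiol positive control wells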
ARNT-TACC3 inh: disruptors of ARNT/TACC3 protein interaction, primary screen, biochemical, AlphaScreen, single concentration. Transforming acidic coiled-coil-containing protein 3 (Homo sapiens), Q9Y6A5. AlphaScreen His-ARNT PAS-B/GST-TACC3 binding, luminescence; TACC3 fragment carries E629A point mutation. inhibition, % at 9.99 µM. actives 0.66% (n = 390,000). AID 623870, 2012;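 active = mean inhibition of replicates at least 50% and at least half of replicates each reaching 50%; inconclusive = half or more replicates reach 50% but mean below 50%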;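 also: 0% = complete ARNT plus TACC3 wells and 100% = ARNT alone without TACC3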
PGC1a acetyl inh: inhibitors of PGC1a acetylation signal, primary screen, cell-based, U2OS, AlphaScreen, inhibitor mode. AlphaScreen anti-acetyl-lysine; with virally co-expressed GCN5 acetyltransferase. inhibition, % at 15.6 µM. actives 0.17% (n = 350,000). AID 651687, 2012;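 active = every replicate shows inhibition of at least 40%; inconclusive = mean inhibition at least 40% but some replicate below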;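 also: 0% = neutral control wells and 100% = positive control wells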
Starred values were filed as active, the others as inactive.

CCCCCCCCCCCCCCCCn1cc[n+](C)c1 was read as S100A4 inh HTS -1, rRNA inh HTS -62, Casp6 inh -221, ERAP1 inh 79* and ARNT-TACC3 inh 2.
`N#C[C@H]1[C@H](c2ccc(C#CC3CCCC3)cc2)[C@H](CO)N1C(=O)Cc1ccccn1` gave S100A4 inh HTS 5, rRNA inh HTS -14, Casp6 inh 2, ERAP1 inh 2 and PGC1a acetyl inh 59*.
For COc1cc(OC)c(C(=O)OCC(=O)N(Cc2ccccc2)C(C)(C)C)cc1OC the results were S100A4 inh HTS 0, rRNA inh HTS -30*, Casp6 inh 4, ERAP1 inh 3, ARNT-TACC3 inh -4 and PGC1a acetyl inh 6.
Screening C=CCn1c(SCC(=O)NNC(=S)Nc2ccccc2)nnc1-c1ccccc1 returned S100A4 inh HTS 7, rRNA inh HTS -16*, Casp6 inh 0, ERAP1 inh 3, ARNT-TACC3 inh 2 and PGC1a acetyl inh -5.
`Cc1cc(Sc2nnc(N)s2)c2ccccc2n1` gave S100A4 inh HTS -3, rRNA inh HTS 7, Casp6 inh -1, ERAP1 inh 3, ARNT-TACC3 inh 1 and PGC1a acetyl inh -59.
Screening Cc1cc(NC(=O)CN2C(=O)c3ccccc3S2(=O)=O)no1 returned S100A4 inh HTS -1, rRNA inh HTS 12, Casp6 inh -2, ERAP1 inh 32* and ARNT-TACC3 inh 0.
Screening Cc1[nH][nH]c(=O)c1C(c1cc2c(cc1Br)OCO2)c1c(C)[nH][nH]c1=O returned S100A4 inh HTS 5, rRNA inh HTS 25, Casp6 inh -1, ERAP1 inh 0, ARNT-TACC3 inh 2 and PGC1a acetyl inh 6.
For CN(C)CCCn1c(N)c(S(=O)(=O)c2ccccc2)c2nc3ccccc3nc21 the results were S100A4 inh HTS -5, rRNA inh HTS -28*, Casp6 inh -1, ERAP1 inh -74 and PGC1a acetyl inh 3.
For C(=NN=Cc1c[nH]c2ccccc12)c1c[nH]c2ccccc12 the results were S100A4 inh HTS -5, rRNA inh HTS -10, Casp6 inh 0, ERAP1 inh -2 and PGC1a acetyl inh 9.
O=C(CNCc1cccc2ccccc12)Nc1ccccc1[N+](=O)[O-] was read as S100A4 inh HTS -2, rRNA inh HTS -31*, Casp6 inh -2, ERAP1 inh 9, ARNT-TACC3 inh 20 and PGC1a acetyl inh -9.
For CC(/C=C/c1ccco1)=N\NC(=O)c1cccnc1 the results were ARNT-TACC3 inh 14.
O=C(C[C@H]1CC[C@@H](NC(=O)Cc2cccnc2)[C@H](CO)O1)Nc1ccccc1 was read as S100A4 inh HTS 3, rRNA inh HTS 2, Casp6 inh -3, ERAP1 inh 2 and PGC1a acetyl inh 5.
Screening CN(C)C(=O)[C@H]1[C@H](CO)[C@H]2Cn3c(ccc(C4=CCCC4)c3=O)[C@@H]1N2CC1CCOCC1 returned S100A4 inh HTS 2, rRNA inh HTS 2, Casp6 inh 1, ERAP1 inh 1 and ARNT-TACC3 inh -7.
`CC(C)NC(=O)N(C)C[C@@H]1Oc2c(NC(=O)c3cnccn3)cccc2C(=O)N([C@@H](C)CO)C[C@H]1C` gave S100A4 inh HTS -3, rRNA inh HTS 8, Casp6 inh 1, ERAP1 inh 0, ARNT-TACC3 inh 1 and PGC1a acetyl inh 9.
`O=C(Oc1c(CN2CCOCC2)cc(Cl)c2cccnc12)c1ccc(F)cc1` gave ARNT-TACC3 inh 65* and PGC1a acetyl inh 18.
`COc1cc(/C=C/C(=O)OCC(=O)N2CCC(Cc3ccccc3)CC2)ccc1O` gave S100A4 inh HTS 3, rRNA inh HTS -32*, Casp6 inh 0, ERAP1 inh 3 and ARNT-TACC3 inh -3.
For CC(=O)NC12CC3CC(C1)CC(C(=O)OCC(=O)Nc1c(F)cccc1F)(C3)C2 the results were S100A4 inh HTS -1, rRNA inh HTS 2, Casp6 inh 1, ERAP1 inh 4, ARNT-TACC3 inh -3 and PGC1a acetyl inh -6.
`COc1ccc(/C=N/NC(=O)CCSc2nc3ccccc3s2)cc1` gave S100A4 inh HTS -6, rRNA inh HTS -26*, Casp6 inh 1 and ERAP1 inh 0.
`CN1CCN(C(=O)C[C@@H]2C=C[C@H](NC(=O)Cc3ccccn3)[C@H](CO)O2)CC1` gave S100A4 inh HTS 16, rRNA inh HTS 0, Casp6 inh 0, ERAP1 inh 4, ARNT-TACC3 inh 7 and PGC1a acetyl inh -4.
`CC(C)CC#Cc1ccc([C@@H]2[C@@H](CO)N3C(=O)CN(C(=O)CN4CCOCC4)C[C@H]23)cc1` gave S100A4 inh HTS 12, rRNA inh HTS 3, Casp6 inh 1, ERAP1 inh -1 and PGC1a acetyl inh 4.
COc1cc2c(cc1OC)CN(C(=O)/C=C/c1ccc([N+](=O)[O-])cc1)CC2 was read as S100A4 inh HTS 3, rRNA inh HTS -17*, Casp6 inh 1, ERAP1 inh 9 and ARNT-TACC3 inh 6.
Screening Cc1cc(N2C(=O)C(O)=C(C(=O)c3cccs3)C2c2ccc(F)cc2)no1 (stereo not drawn) returned S100A4 inh HTS 4, rRNA inh HTS -26*, Casp6 inh 3, ERAP1 inh 1 and ARNT-TACC3 inh -6.
COc1ccccc1-c1nnc(C2CCN(S(=O)(=O)c3cccc([N+](=O)[O-])c3)CC2)o1 was read as S100A4 inh HTS -2, rRNA inh HTS -22*, Casp6 inh -2, ERAP1 inh 0 and ARNT-TACC3 inh 6.
For Cc1nc(N/N=C/c2cccc(F)c2)cc(N2CCOCC2)n1 the results were S100A4 inh HTS 2, rRNA inh HTS -3, Casp6 inh 3, ERAP1 inh -5, ARNT-TACC3 inh 10 and PGC1a acetyl inh -6.
CC(=O)OCC1OC(n2ccc3ccccc32)C(OC(C)=O)C(OC(C)=O)C1OC(C)=O (stereo not drawn) was read as ARNT-TACC3 inh -9 and PGC1a acetyl inh -8.
